PMC4191598 (Journal of Medicinal Chemistry, 2014)

How the values were obtained:
human TLR8 [1] = target: T1, human TLR8 (Homo sapiens, UniProt Q9NR97); conditions: earlier observation; cited from earlier work
T1 sequence (Q9NR97 27-1041): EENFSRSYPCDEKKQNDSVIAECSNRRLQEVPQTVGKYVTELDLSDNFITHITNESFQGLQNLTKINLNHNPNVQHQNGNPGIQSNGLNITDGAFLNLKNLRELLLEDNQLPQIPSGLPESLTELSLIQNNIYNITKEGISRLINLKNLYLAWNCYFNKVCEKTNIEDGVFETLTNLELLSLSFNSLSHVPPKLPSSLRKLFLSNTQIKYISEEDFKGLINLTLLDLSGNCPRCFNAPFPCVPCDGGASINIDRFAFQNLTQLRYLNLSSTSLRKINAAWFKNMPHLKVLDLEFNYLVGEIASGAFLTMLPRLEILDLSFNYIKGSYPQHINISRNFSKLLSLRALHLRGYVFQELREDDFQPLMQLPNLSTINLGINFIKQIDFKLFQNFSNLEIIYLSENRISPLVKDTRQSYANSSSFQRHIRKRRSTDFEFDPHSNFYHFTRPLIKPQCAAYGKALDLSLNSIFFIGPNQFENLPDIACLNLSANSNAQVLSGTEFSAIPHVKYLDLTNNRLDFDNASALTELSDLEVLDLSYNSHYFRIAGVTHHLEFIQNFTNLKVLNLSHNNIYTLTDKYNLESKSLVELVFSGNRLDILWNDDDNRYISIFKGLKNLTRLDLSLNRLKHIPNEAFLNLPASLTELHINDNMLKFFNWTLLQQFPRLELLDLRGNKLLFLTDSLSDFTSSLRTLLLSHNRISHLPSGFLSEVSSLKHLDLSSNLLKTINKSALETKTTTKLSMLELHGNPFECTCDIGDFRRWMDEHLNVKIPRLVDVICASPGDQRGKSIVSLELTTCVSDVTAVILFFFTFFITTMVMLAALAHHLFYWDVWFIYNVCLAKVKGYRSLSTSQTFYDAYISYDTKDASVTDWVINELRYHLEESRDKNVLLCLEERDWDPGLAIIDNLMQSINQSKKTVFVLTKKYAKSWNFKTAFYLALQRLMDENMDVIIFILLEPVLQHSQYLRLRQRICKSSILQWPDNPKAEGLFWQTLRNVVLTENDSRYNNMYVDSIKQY

[2] = tested on: human peripheral blood mononuclear cells (hPBMCs); assay: IFN-α induction in human PBMCs; assay type: cell-based; conditions: 12 h stimulation, graded concentrations
In short: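 Fresh PBMCs were isolated on Ficoll–Hypaque gradients from venous blood of consenting donors and plated at 10^5 cells/well. They were stimulated for 12 h with graded concentrations of test compound. Supernatants were collected by centrifugation and assayed in triplicate with high-sensitivity multisubtype IFN-α ELISA.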

human TLR7 = target: T2, human TLR7 (Homo sapiens, UniProt Q9NYK1); assay: Human TLR7 reporter gene assay; assay type: cell-based; conditions: for TLR7-agonistic activity (in words): TLR7 reporter gene assay
T2 sequence (Q9NYK1 27-1049): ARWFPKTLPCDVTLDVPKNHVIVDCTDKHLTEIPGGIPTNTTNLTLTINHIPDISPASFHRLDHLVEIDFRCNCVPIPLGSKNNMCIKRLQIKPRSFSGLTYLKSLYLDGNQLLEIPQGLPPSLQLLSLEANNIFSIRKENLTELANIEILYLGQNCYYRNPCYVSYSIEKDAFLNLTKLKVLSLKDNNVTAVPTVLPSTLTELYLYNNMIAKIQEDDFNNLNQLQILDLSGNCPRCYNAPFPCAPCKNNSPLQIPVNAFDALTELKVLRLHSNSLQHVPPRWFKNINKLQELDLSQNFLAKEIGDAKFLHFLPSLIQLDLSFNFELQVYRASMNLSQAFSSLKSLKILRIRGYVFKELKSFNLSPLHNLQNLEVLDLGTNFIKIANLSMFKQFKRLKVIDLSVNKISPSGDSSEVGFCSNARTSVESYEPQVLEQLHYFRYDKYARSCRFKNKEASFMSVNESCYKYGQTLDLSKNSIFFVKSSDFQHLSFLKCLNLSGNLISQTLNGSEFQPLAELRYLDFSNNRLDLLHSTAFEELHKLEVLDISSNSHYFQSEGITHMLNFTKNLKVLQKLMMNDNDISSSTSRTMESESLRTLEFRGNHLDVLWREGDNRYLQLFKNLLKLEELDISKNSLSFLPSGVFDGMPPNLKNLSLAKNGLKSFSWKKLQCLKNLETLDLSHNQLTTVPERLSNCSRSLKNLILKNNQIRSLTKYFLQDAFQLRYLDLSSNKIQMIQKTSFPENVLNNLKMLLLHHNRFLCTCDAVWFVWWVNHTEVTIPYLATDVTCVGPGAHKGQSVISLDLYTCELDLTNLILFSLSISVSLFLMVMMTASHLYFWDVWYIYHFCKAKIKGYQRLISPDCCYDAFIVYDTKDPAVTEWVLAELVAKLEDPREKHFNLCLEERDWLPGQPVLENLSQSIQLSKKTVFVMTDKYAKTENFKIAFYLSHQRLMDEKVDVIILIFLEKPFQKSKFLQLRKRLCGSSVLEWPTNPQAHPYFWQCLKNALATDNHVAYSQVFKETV

human TLR8 [3] = target: T1, human TLR8; assay: Human TLR8 reporter gene assay; assay type: cell-based; conditions: for TLR8-agonistic activity (in words): TLR8 reporter gene assay; for TLR7/TLR8 selectivity (in words): TLR7 and TLR8 reporter gene assays
In short: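 HEK-Blue cells carrying human TLR8, with secreted alkaline phosphatase under NF-κB/AP-1 promoter control, seeded at ~10^5 cells/mL and grown to confluency. Stimulated with graded concentrations of test compound. Supernatant sAP, proportional to NF-κB induction, read spectrophotometrically at 620 nm using an alkaline phosphatase-specific chromogen in the detection medium.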

[4] = tested on: human lymphocytic subsets in whole blood; assay: CD69 up-regulation in lymphocytic subsets, ex vivo whole human blood; assay type: cell-based; conditions: 16.5 h

Row | Structure (SMILES) | TLR7-agonistic activity (in words) (human TLR7) | TLR8-agonistic activity (in words) (human TLR8 [3]) | other results
1 | CCCCc1cc2c(o1)c(N)nc1ccccc12 [Compound 5, 2-butylfuro[2,3-c]quinolin-4-amine] | – | – | TLR8 agonism (in words) (human TLR8 [1]): prominent and selective TLR8 agonism
2 | CCCCc1nc2c(N)nc3ccccc3c2o1 [Compound 9, 2-Butyloxazolo[4,5-c]quinolin-4-amine] | – | – | IFN-α induction [2]: showed IFN-α inducing ability
3 | CCCNc1nc2c(N)nc3ccccc3c2s1 [Compound 11, N^2-Propylthiazolo[4,5-c]quinoline-2,4-diamine] | – | – | EC50 (human TLR7): 730 nM; IFN-α induction [2]: showed IFN-α inducing ability
4 | CCCNc1nc2c(N)nc3ccccc3c2o1 [Compound 13, N^2-Propyloxazolo[4,5-c]quinoline-2,4-diamine] | entirely devoid of any detectable TLR7- or TLR8-agonistic activity | entirely devoid of any detectable TLR7- or TLR8-agonistic activity | –
5 | CCCCC1CN2C(N)=Nc3ccccc3C2=N1 (stereo not drawn) [Compound 27, 2-Butyl-2,3-dihydroimidazo[1,2-c]quinazolin-5-amine] | entirely inactive | entirely inactive | –
6 | CCCCc1cn2c(N)nc3ccccc3c2n1 [Compound 29, 2-Butylimidazo[1,2-c]quinazolin-5-amine] | entirely inactive | entirely inactive | –
7 | CCCCc1nc2c3ccccc3nc(N)n2n1 [Compound 33, 2-Butyl[1,2,4]triazolo[1,5-c]quinazolin-5-amine] | inactive | inactive | –
8 | CCCCC1CN2C(=N1)C(N)=Nc1ccccc12 (stereo not drawn) [Compound 37, 2-Butyl-1,2-dihydroimidazo[1,2-a]quinoxalin-4-amine] | – | – | TLR7/TLR8 selectivity (in words) (human TLR8 [3]): selective TLR8 agonists
9 | CCCCc1cn2c(n1)c(N)nc1ccccc12 [Compound 39, 2-Butylimidazo[1,2-a]quinoxalin-4-amine] | – | – | TLR7/TLR8 selectivity (in words) (human TLR8 [3]): selective TLR8 agonists
10 | CCCCc1nc2c(N)nc3ccccc3n2n1 [Compound 46, 2-Butyl[1,2,4]triazolo[1,5-a]quinoxalin-4-amine] | complete loss of activity | complete loss of activity | –
11 | CCCCc1nnc2c(N)nc3ccccc3n12 [Compound 49, 1-Butyl[1,2,4]triazolo[4,3-a]quinoxalin-4-amine] | complete loss of activity | complete loss of activity | –
12 | CCCCn1cc2c(n1)c(N)nc1ccccc12 [Compound 53, 2-Butyl-2H-pyrazolo[3,4-c]quinolin-4-amine] | – | – | IFN-α induction [2]: showed IFN-α inducing ability; CD69 expression in cytokine-induced killer-, natural killer-, T- and B-lymphocytic subsets [4]: dramatically enhanced expression

Second part, led by results:

Row | TLR7-agonistic activity (in words) (human TLR7) | TLR8-agonistic activity (in words) (human TLR8 [3]) | Structure (SMILES) | other results
13 | inactive | inactive | CCC(=O)Nc1nc2c(N)nc3ccccc3c2s1 [Compound 16, N-(4-Aminothiazolo[4,5-c]quinolin-2-yl)propionamide] | –
14 | inactive | inactive | Nc1nc2c(N)nc3ccccc3c2s1 [Compound 17, thiazolo[4,5-c]quinoline-2,4-diamine] | –
15 | completely inactive | completely inactive | CCCCc1nc2c(s1)c(N)nc1ccccc12 [Compound 22a, 2-Butylthiazolo[5,4-c]quinolin-4-amine] | –
16 | – | negligibly low TLR8-agonistic activity | CCCCc1nc2c(o1)c(N)nc1ccccc12 [Compound 22b, 2-Butyloxazolo[5,4-c]quinolin-4-amine] | –
